Reference: ChEMBL document CHEMBL1137302 (J Med Chem, 2006)
Calls of active or inactive are those of the source. The calls are words filed in the database; no cut-off is given here.

Tests used:
Rattus norvegicus [1] = test: Proerectile activity in rat measured as incidence of penile erection at 0.01 umol/kg, sc; format: functional
Outline: (§1)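 Conscious male rats dosed subcutaneously. Penile erection incidence scored over 60 min after injection; values are % ± SEM, with significance tested against control.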

D(4) dopamine receptor [2] = molecular target: T1, D(4) dopamine receptor (Homo sapiens, UniProt P21917); test: (§2) Agonist activity at human D4.4 receptor in HEK293 cells coexpressing G-alpha-qo5 by FLIPR; format: functional, cell-based
T1 sequence (P21917 whole entry): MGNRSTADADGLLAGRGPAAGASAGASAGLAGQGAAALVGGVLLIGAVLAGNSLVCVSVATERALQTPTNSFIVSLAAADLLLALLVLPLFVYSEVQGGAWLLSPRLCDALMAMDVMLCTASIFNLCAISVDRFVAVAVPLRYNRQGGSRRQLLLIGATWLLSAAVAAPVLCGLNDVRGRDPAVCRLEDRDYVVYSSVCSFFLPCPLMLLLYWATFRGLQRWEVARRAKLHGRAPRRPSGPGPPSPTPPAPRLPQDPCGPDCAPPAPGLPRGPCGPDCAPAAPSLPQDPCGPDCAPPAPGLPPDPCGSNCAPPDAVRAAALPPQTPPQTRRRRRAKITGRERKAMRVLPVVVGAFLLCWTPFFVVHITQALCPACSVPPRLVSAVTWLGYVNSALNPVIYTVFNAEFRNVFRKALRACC

[3] = molecular target: T2, D(4) dopamine receptor (Homo sapiens) (UniProt P21917); test: Activity at human D4.4 receptor in HEK293 cells co-expressing Galphaqo5 by FLIPR; format: functional, cell-based
T2 sequence (whole entry): T1 sequence (P21917 whole entry)

Rattus norvegicus [4] = test: Blockade of ABT-670-induced erctogenic activity in rat at 1 umol/kg, ip; format: functional, organism-based
D(2) dopamine receptor [5] = molecular target: T3, D(2) dopamine receptor (Homo sapiens, UniProt P14416); test: Displacement of [125I]7-OH-PIPAT from human D2L receptor expressed in HEK293 cell membrane; format: cell membranes
T3 sequence (P14416 whole entry): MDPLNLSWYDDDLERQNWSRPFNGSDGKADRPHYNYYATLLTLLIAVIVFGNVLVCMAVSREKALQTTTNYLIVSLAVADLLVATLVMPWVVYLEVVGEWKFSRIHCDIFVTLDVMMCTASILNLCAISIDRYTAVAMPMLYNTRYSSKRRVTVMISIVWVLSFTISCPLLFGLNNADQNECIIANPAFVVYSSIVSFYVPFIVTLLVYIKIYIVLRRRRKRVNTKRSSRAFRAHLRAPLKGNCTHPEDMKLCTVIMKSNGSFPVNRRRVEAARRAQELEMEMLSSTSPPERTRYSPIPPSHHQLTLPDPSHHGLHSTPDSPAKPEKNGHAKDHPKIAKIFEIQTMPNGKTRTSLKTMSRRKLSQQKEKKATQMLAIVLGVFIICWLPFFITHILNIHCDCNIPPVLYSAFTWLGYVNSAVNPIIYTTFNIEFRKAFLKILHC

D(2) dopamine receptor [6] = molecular target: T3, D(2) dopamine receptor; test: Binding affinity at human D2L receptor by displacement of [125I]-7-OH-PIPAT in membranes
[7] = Bioavailability in Sprague-Dawley rat at 1 mg/kg, po; format: ADME, organism-based; conditions: in vivo
Outline: (§3)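 Single 1 mg/kg dose given iv, sc or orally to Sprague-Dawley rats, dogs and monkeys; plasma concentrations followed over time (mean ± SEM, n = 3). Cmax, AUC, half-life, clearance and bioavailability calculated from the curves.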

[8] = Bioavailability in Sprague-Dawley rat at 1 mg/kg, sc; format: ADME, organism-based; conditions: in vivo; outline: as §3
[9] = Half life in Sprague-Dawley rat at 1 mg/kg, sc; format: ADME, organism-based; design: dose 1 mg/kg, route subcutaneous; conditions: in vivo; outline: as §3
Rattus norvegicus [10] = test: Proerectile activity in rat measured as incidence of penile erection at 0.03 umol/kg, sc; format: functional; outline: as §1
D(4) dopamine receptor [11] = molecular target: T1, D(4) dopamine receptor; test: Displacement of [3H]spiperone from human D4 receptor expressed in HEK293 cell membrane; format: cell membranes
D(4) dopamine receptor [12] = molecular target: T1, D(4) dopamine receptor; test: Displacement of [3H]A369508 from human D4 receptor expressed in HEK293 cell membrane; format: cell membranes
D(2) dopamine receptor [13] = molecular target: T3, D(2) dopamine receptor; test: Agonist activity at human D2 receptor in HEK293 cells coexpressing G-alpha-qo5 by FLIPR; format: functional, cell-based
[14] = molecular target: T2, D(4) dopamine receptor (Homo sapiens); test: as §2; format: functional, cell-based
[15] = molecular target: T2, D(4) dopamine receptor (Homo sapiens); test: Agonist activity at human D4.4 receptor in HEK293 cells coexpressing G-alpha-qo5 by FLIPR upto 10 uM; format: functional, cell-based
Rattus norvegicus [16] = test: Blockade of ABT-670-induced erctogenic activity in rat at 10 umol/kg, ip; format: functional, organism-based
Rattus norvegicus [17] = test: Blockade of ABT-670-induced erctogenic activity in rat at 3 umol/kg, ip; format: functional, organism-based
[18] = system: D(2) dopamine receptor (Mustela putorius furo); test: Agonist activity at ferret D2 receptor in HEK293 cells coexpressing Galphaqo5 by FLIPR relative to dopamine upto 10 uM
[19] = molecular target: D(2) dopamine receptor (Rattus norvegicus) (UniProt P61169); test: Agonist activity at rat D2 receptor in HEK293 cells coexpressing G-alpha-qo5 by FLIPR relative to dopamine upto 10 uM; format: functional, cell-based
Sequence of D(2) dopamine receptor (Rattus norvegicus) (P61169 whole entry): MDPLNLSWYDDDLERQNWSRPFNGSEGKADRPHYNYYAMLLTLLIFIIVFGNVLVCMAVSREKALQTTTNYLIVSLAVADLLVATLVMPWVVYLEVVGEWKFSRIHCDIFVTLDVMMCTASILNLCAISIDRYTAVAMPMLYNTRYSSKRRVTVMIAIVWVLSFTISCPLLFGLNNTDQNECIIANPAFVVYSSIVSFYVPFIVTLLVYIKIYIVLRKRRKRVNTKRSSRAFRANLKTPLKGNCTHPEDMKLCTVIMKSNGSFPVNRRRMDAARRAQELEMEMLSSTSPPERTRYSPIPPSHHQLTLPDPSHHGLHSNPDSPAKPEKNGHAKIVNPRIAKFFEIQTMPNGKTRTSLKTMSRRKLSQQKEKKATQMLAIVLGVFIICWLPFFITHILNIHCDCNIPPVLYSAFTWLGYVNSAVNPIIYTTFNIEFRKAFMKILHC
Outline: (§4)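 Ca2+ flux by FLIPR in HEK cells cotransfected with the D2 receptor (human, ferret or rat) plus chimeric G protein Gqo5.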

Mustela putorius furo [20] = organism: Mustela putorius furo; test: Induction of nausea in ferret; format: functional, organism-based
[21] = molecular target: T4, D(4) dopamine receptor (Rattus norvegicus) (UniProt P30729); test: Agonist activity at rat D4 receptor in HEK293 cells co-expressing Galphaqo5 by FLIPR relative to dopamine; format: functional, cell-based
T4 sequence (whole entry): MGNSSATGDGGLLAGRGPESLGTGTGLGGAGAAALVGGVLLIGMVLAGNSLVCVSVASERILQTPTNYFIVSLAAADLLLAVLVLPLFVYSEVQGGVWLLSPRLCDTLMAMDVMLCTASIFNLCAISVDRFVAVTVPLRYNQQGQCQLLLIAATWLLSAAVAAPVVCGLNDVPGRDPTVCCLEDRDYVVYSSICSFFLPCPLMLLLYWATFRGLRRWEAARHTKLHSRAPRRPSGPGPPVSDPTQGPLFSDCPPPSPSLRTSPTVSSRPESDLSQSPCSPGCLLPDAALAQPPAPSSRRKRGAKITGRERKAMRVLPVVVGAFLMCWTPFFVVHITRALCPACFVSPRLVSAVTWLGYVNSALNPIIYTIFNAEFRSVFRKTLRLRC

D(2) dopamine receptor [22] = molecular target: T3, D(2) dopamine receptor; test: Agonist activity at human D2 receptor in HEK293 cells coexpressing G-alpha-qo5 by FLIPR relative to dopamine upto 10 uM; format: functional, cell-based; outline: as §4
Mustela putorius furo [23] = organism: Mustela putorius furo; test: Induction of emesis in ferret; format: functional, organism-based
D(4) dopamine receptor [24] = molecular target: T5, D(4) dopamine receptor (Rattus norvegicus, UniProt P30729); test: Agonist activity at rat D4 receptor in HEK293 cells coexpressing G-alpha-qo5 by FLIPR; format: functional, cell-based
T5 sequence (P30729 whole entry): T4 sequence (whole entry)

[25] = molecular target: D(3) dopamine receptor (Homo sapiens) (UniProt P35462); test: Agonist activity at human D3 receptor in HEK293 cells coexpressing G-alpha-qo5 by FLIPR upto 10 uM; format: functional, cell-based
Sequence of D(3) dopamine receptor (Homo sapiens) (P35462 whole entry): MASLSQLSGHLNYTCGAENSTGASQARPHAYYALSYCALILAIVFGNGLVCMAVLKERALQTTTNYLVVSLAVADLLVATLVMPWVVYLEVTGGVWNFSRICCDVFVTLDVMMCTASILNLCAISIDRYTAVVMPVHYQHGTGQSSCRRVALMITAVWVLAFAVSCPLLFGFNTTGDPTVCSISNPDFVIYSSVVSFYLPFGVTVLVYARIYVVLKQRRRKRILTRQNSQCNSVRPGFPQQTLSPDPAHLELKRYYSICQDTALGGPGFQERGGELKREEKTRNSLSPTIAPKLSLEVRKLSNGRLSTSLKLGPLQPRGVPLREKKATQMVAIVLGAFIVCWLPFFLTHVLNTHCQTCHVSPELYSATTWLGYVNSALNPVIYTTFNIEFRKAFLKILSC

D(2) dopamine receptor [26] = molecular target: T3, D(2) dopamine receptor; test: Binding affinity to human D2S receptor
hERG = hERG (Homo sapiens, UniProt Q12809); test: Blockade of current at hERG expressed in HEK293 cells at 3 ug/mL; format: cell-based; conditions: HEK293 cells that express hERG
Sequence of hERG (Q12809 whole entry): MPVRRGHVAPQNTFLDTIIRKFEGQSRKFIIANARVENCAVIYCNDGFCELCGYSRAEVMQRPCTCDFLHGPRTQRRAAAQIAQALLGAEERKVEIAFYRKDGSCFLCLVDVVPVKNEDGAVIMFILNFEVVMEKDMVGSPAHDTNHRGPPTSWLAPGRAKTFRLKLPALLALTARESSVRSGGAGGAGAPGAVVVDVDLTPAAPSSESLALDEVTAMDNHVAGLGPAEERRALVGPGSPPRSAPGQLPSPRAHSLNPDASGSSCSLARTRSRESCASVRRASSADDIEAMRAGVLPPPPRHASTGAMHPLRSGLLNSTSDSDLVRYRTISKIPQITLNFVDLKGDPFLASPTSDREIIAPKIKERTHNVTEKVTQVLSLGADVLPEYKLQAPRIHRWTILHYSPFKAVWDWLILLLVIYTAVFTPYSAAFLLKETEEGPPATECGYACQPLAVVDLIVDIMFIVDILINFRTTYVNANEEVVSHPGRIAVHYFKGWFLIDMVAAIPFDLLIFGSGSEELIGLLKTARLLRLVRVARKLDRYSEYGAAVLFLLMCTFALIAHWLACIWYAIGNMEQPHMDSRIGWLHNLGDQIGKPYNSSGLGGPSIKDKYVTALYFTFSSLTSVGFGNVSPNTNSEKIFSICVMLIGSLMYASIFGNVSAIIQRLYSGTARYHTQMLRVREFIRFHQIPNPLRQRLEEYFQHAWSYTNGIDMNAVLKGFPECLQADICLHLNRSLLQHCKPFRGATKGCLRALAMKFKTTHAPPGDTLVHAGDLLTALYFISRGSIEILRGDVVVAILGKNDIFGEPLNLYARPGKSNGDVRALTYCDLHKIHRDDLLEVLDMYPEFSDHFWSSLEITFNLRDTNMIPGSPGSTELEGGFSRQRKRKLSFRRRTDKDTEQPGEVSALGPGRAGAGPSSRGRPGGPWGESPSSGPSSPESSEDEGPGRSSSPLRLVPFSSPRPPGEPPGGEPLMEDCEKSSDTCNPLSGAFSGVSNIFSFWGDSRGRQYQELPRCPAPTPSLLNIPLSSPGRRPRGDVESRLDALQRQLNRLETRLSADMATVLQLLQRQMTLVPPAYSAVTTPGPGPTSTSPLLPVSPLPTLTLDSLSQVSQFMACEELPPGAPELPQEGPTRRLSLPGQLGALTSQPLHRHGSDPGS
Outline: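 hERG stably expressed in HEK293 cells; whole-cell voltage clamp. Pipette: K aspartate/KCl/EGTA/MgATP, pH 7.3. Bath: NaCl-based HEPES, pH 7.4. Compound dissolved in DMSO (≤0.1%), one concentration per cell. Steps to -25 to +50 mV for 3 s, then -50 mV for 4 s, from -80 mV every 15 s; tail current measured against DMSO vehicle.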

[27] = Oral bioavailability in rat; format: ADME, organism-based; conditions: in vivo; outline: as §3
[28] = molecular target: Phosphodiesterase 6 (Homo sapiens) (UniProt Q13956+P18545+P35913+O43924+P16499+P51160); test: Activity at PDE6 at 10 uM; format: protein assay
Outline: (§5)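 Broad selectivity panel (over 70 receptors, ion channels and neuronal receptors, PDE1-6 included) run at a single 10 µM concentration.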

[29] = molecular target: cGMP-dependent 3',5'-cyclic phosphodiesterase (Homo sapiens) (UniProt O00408); test: Activity at PDE2 at 10 uM; outline: as §5
Sequence of cGMP-dependent 3',5'-cyclic phosphodiesterase (Homo sapiens) (O00408 whole entry): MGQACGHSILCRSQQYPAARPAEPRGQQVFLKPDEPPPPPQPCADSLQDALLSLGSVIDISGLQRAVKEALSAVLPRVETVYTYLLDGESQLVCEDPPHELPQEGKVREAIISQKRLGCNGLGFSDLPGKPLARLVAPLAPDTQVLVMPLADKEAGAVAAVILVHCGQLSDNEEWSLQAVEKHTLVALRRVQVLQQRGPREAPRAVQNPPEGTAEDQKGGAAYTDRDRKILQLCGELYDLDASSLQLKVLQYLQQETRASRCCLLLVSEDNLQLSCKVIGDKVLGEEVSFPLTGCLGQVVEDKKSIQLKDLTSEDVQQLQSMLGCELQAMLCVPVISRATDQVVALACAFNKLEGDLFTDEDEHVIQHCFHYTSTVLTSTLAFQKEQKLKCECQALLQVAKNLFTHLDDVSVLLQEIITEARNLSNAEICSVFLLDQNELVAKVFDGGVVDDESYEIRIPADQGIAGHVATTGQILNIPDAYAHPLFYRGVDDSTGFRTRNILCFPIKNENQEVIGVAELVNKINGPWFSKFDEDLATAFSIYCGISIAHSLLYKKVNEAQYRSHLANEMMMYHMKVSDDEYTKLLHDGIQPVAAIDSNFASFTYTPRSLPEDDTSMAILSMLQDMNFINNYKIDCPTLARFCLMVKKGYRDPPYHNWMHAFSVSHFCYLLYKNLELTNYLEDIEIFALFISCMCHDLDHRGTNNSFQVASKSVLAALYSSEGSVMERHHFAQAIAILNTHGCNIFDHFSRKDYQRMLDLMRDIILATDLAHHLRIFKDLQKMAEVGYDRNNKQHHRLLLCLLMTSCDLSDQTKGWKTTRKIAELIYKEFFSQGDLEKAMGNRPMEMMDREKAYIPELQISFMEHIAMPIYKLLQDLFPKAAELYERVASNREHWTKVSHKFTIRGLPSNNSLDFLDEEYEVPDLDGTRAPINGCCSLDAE

[30] = Half life in Sprague-Dawley rat at 1 mg/kg, po; format: ADME, organism-based; design: dose 1 mg/kg, route oral; conditions: in vivo; outline: as §3
Rattus norvegicus [31] = test: Proerectile activity in rat measured as incidence of penile erection at 0.3 umol/kg, sc; format: functional
Outline: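 Conscious male rats were given a single subcutaneous injection and observed for penile erections over the following 60 min. The read-out was the incidence of erections, expressed as % of animals ± SEM (n = 12–32 animals per group), with significance tested against controls. The value is the maximal incidence at the maximally effective dose.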

[32] = molecular target: Phosphodiesterase 3 (Homo sapiens) (UniProt Q14432+Q13370); test: Activity at PDE3 at 10 uM; format: protein assay; outline: as §5
[33] = molecular target: Phosphodiesterase 1 (Homo sapiens) (UniProt P54750+Q01064+Q14123); test: Activity at PDE1 at 10 uM; format: protein assay; outline: as §5
[34] = molecular target: Phosphodiesterase 4 (Homo sapiens) (UniProt P27815+Q08499+Q07343+Q08493); test: Activity at PDE4 at 10 uM; format: protein assay; outline: as §5
[35] = Oral bioavailability in dog; format: ADME, organism-based, Canis lupus familiaris; conditions: in vivo; outline: as §3
[36] = molecular target: cGMP-specific 3',5'-cyclic phosphodiesterase (Homo sapiens) (UniProt O76074); test: Activity at PDE5 at 10 uM; outline: as §5
[37] = Effect on canine cardiac Purkinje fiber repolarization measured as prolongation of action potential duration at 1.6 ug/mL; format: functional, Canis lupus familiaris
Outline: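 Canine Purkinje fibres impaled with 3 M KCl microelectrodes after at least 30 min equilibration under stimulation. Bath: 131 mM NaCl, 18 mM NaHCO3, 4 mM KCl, 2 mM CaCl2. Baseline APD90 recorded at BCL 2 s, 800 and 400 ms. Each fibre then received two ascending concentrations, each with 25 min equilibration and re-recording at all three rates.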

[38] = Oral bioavailability in monkey; format: ADME, organism-based, Macaca mulatta; conditions: rhesus monkey, in vivo; outline: as §3

Cc1ccc([N+](=O)[O-])cc1NC(=O)CN1CCC(c2cccc[n+]2[O-])CC1
Activity (Rattus norvegicus [1]): 83% | EC50 (D(4) dopamine receptor [2]): 134 nM | Activity ([3]; filed as agonist): Agonist

O=C(CCCN1CCC(O)(c2ccc(Cl)cc2)CC1)c1ccc(F)cc1
Activity (Rattus norvegicus [4]): Active

Cc1cccc(C(=O)NCN2CCC(c3ccccn3)CC2)c1
Ki (D(2) dopamine receptor [5]): 3500 nM | Ki (D(2) dopamine receptor [6]): 3500 nM | EC50 (D(4) dopamine receptor [2]): 9 nM | bioavailability [7]: 2% | bioavailability [8]: 76% | half-life [9]: 36 min | Activity (Rattus norvegicus [10]): 83% | Ki (D(4) dopamine receptor [11]): 32 nM

COc1ccccc1C1CCN(CNC(=O)c2cccc(C)c2)CC1
Ki (D(4) dopamine receptor [12]): 1.3 nM | Ki (D(2) dopamine receptor [5]): 27 nM | EC50 (D(4) dopamine receptor [2]): 206 nM | Activity ([3]; filed as partial agonist): Partial agonist | EC50 (D(2) dopamine receptor [13]): > 10000 nM

Cc1cccc(C(=O)NCN2CCC(c3ccccc3)CC2)c1
Ki (D(2) dopamine receptor [5]): 235 nM | Efficacy [14]: 17% | Activity [15]: inactive

O=c1[nH]c2ccccc2n1CCCN1CCC(n2c(=O)[nH]c3cc(Cl)ccc32)CC1
Activity (Rattus norvegicus [16]): inactive

CN1CCN(C2=Nc3cc(Cl)ccc3Nc3ccccc32)CC1
Activity (Rattus norvegicus [17]): Active

Cc1cc(F)ccc1NC(=O)CN1CCC(c2cccc[n+]2[O-])CC1
Ki (D(4) dopamine receptor [12]): 405 nM | Ki (D(2) dopamine receptor [5]): > 10000 nM | Activity [18]: inactive | EC50 (D(4) dopamine receptor [2]): 60 nM | Activity [19]: inactive | Activity (Mustela putorius furo [20]): inactive | Efficacy [21]: 76% | Activity (D(2) dopamine receptor [22]): inactive | bioavailability [7]: 7% | Activity ([3]; filed as agonist): Agonist | Activity (Mustela putorius furo [23]): inactive | EC50 (D(4) dopamine receptor [24]): 100 nM | Activity (Rattus norvegicus [10]): 67% | Activity [25]: inactive | Ki (D(2) dopamine receptor [26]): > 10000 nM

Cc1cccc(NC(=O)CN2CCC(c3cccc[n+]3[O-])CC2)c1
Ki (D(4) dopamine receptor [12]): 294 nM | Ki (D(2) dopamine receptor [5]): > 10000 nM | inhibition at 3 ug/mL (hERG): 44.8% | bioavailability [27]: 11% | Activity [28]: inactive | Activity [29]: inactive | EC50 (D(4) dopamine receptor [2]): 32 nM | Activity [19]: inactive | Activity (Mustela putorius furo [20]): inactive | Efficacy [21]: 80% | half-life [30]: 18 min | Activity (D(2) dopamine receptor [22]): inactive | bioavailability [7]: 11% | Activity (Rattus norvegicus [31]): 75% | Activity [32]: inactive | bioavailability [8]: 61% | Activity ([3]; filed as agonist): Agonist | Activity (Mustela putorius furo [23]): inactive | half-life [9]: 30 min | EC50 (D(4) dopamine receptor [24]): 57 nM | Activity [33]: inactive | Activity [34]: inactive | bioavailability [35]: 70% | Activity [36]: inactive | Activity [25]: inactive | Ki (D(2) dopamine receptor [26]): > 10000 nM | Activity [37]: 12% | bioavailability [38]: 28%
